This note sets out measurements from ChEMBL document CHEMBL1149914 (J Med Chem, 2008).

Test [1] can be described thus: Ratio of Ki for SERT to Ki for DAT. In outline:
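SERT Ki divided by DAT Ki. Both come from [125I]RTI-55 (0.01 nM) binding in pH 7.4 sodium phosphate/BSA buffer with protease inhibitors, run in triplicate for 18–24 h at 4 °C.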

The target in test [2] is Sodium-dependent serotonin transporter (Homo sapiens, UniProt P31645). In words: Displacement of [125I]RTI55 from SERT. The method, boiled down: (§1)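 [125I]RTI-55 at 0.01 nM (s.a. 2200 Ci/mmol) competitive binding. Drugs and blocker in 55.2 mM sodium phosphate pH 7.4 with 1 mg/mL BSA. Radioligand in the same buffer with chymostatin 25 μg/mL, leupeptin 25 μg/mL, EDTA 100 μM and EGTA 100 μM. Triplicate incubation for 18–24 h at 4 °C (equilibrium), 1 mL final volume. Ki derived.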
Background: Loss of bound radioactivity is the signal in a displacement assay; it reports binding, not function.

The target in test [3] is Sodium-dependent dopamine transporter (Homo sapiens, UniProt Q01959). The test is described as follows: Displacement of [125I]RTI55 from DAT. In outline:
as §1

Chain of Sodium-dependent dopamine transporter (Q01959 whole entry): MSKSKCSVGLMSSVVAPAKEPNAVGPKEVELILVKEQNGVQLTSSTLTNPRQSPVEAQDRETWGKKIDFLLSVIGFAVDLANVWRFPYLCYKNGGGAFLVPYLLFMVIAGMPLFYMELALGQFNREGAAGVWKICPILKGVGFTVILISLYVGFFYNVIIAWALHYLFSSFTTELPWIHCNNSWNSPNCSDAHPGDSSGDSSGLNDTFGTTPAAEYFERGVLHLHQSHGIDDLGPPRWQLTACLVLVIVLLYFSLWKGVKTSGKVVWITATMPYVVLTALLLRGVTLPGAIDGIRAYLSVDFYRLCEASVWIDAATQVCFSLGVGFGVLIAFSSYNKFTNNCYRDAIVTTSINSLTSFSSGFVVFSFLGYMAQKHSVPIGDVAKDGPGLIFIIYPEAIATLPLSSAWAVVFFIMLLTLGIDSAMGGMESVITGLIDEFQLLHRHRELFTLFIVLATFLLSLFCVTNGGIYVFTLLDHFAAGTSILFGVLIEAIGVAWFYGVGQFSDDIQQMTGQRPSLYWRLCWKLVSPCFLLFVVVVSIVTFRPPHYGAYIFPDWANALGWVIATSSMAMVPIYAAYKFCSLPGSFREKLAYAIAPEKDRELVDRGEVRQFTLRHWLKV
Chain of Sodium-dependent serotonin transporter (P31645 whole entry): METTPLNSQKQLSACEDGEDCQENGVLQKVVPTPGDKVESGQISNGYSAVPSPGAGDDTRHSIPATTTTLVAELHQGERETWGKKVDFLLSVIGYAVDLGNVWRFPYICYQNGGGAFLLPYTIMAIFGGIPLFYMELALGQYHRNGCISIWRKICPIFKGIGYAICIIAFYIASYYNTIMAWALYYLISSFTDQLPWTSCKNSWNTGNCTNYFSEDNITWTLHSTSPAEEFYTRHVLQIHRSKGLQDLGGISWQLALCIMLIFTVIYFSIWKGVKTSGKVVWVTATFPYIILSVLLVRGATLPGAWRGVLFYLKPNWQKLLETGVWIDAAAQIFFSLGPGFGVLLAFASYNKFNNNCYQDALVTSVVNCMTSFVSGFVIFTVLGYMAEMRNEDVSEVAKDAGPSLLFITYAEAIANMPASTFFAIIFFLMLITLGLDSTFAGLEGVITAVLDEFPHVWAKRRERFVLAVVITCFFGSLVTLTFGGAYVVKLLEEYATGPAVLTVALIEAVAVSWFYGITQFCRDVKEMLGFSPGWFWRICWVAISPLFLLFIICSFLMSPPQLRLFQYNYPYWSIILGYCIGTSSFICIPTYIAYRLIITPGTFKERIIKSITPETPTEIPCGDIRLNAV

One may read the Ki as the equilibrium dissociation constant of an inhibitor or competing ligand from its target. As for `O[C@H](Cc1ccccc1)CN1CCN(CCOC(c2ccc(F)cc2)c2ccc(F)cc2)CC1`, the Ratio Ki in test [1] was 13. The inhibition constant (Ki) in test [2] is 160 nM; in test [3] it was 12 nM.

Take `Fc1ccc(C(OCCN2CCN(C[C@@H](F)Cc3ccccc3)CC2)c2ccc(F)cc2)cc1`: in test [1], the Ratio Ki was determined as 109. This molecule also displayed an inhibition constant (Ki) in test [2] of 290 nM.

For the molecule `CC(Cc1ccccc1)CN1CCN(CCOC(c2ccc(F)cc2)c2ccc(F)cc2)CC1` (single isomer, unassigned; (-)) [listing 1 of 2 here], in test [1], the Ratio Ki was found to be 11.

Regarding `CC(O)(Cc1ccccc1)CN1CCN(CCOC(c2ccc(F)cc2)c2ccc(F)cc2)CC1` (centres undefined), the Ratio Ki in test [1] was 6. The Ki in test [2] is 310 nM.

Take `Fc1ccc(C(OCCN2CCN(CCc3ccccc3)CC2)c2ccc(F)cc2)cc1`: the Ratio Ki in test [1] turned out to be 5. Besides, the Ki in test [2] was 36 nM; in test [3], 8 nM.

On to `CO[C@H](Cc1ccccc1)CN1CCN(CCOC(c2ccc(F)cc2)c2ccc(F)cc2)CC1`, for which the Ratio Ki in test [1] is 9. Besides, in test [2], the affinity, expressed as Ki, was 250 nM.

Regarding `N[C@@H](Cc1ccccc1)CN1CCN(CCOC(c2ccc(F)cc2)c2ccc(F)cc2)CC1`, in test [1], the Ratio Ki is 2. Also, the Ki in test [2] turned out to be 88 nM.

For the molecule `O[C@@H](Cc1ccccc1)CN1CCN(CCOC(c2ccc(F)cc2)c2ccc(F)cc2)CC1`, the Ratio Ki in test [1] stood at 307. Besides, the inhibitory constant (Ki) was found to be 230 nM in test [2] and 0.75 nM in test [3].

In test [2], `CC(Cc1ccccc1)CN1CCN(CCOC(c2ccc(F)cc2)c2ccc(F)cc2)CC1` (single isomer, unassigned; (-)) [listing 2 of 2 here] registered an inhibitory constant (Ki) of 190 nM.

Regarding `FC[C@H](Cc1ccccc1)N1CCN(CCOC(c2ccc(F)cc2)c2ccc(F)cc2)CC1`, in test [1], the Ratio Ki is 0.8. Also, affinity in test [2] was put at a Ki of 110 nM.

For `FC[C@@H](Cc1ccccc1)N1CCN(CCOC(c2ccc(F)cc2)c2ccc(F)cc2)CC1`, the Ratio Ki in test [1] turned out to be 2. This molecule also had an inhibition constant Ki in test [2] of 190 nM.

Regarding `CC(Cc1ccccc1)CN1CCN(CCOC(c2ccc(F)cc2)c2ccc(F)cc2)CC1` (stereo in doubt; (+)-7) [listing 1 of 2 here], the Ratio Ki in test [1] came out at 7.

Consider `CC(O)(CCN1CCN(CCOC(c2ccc(F)cc2)c2ccc(F)cc2)CC1)c1ccccc1` (centres undefined), for which the Ratio Ki in test [1] came to 39. The inhibitory constant (Ki) in test [2] is 150 nM.

Turning to `O=C(Cc1ccccc1)CN1CCN(CCOC(c2ccccc2)c2ccccc2)CC1`, the Ratio Ki in test [1] was determined as 250. The molecule also came in with an inhibitory constant (Ki) in test [2] of 2500 nM.

Consider `O=C(CN1CCN(CCOC(c2ccc(F)cc2)c2ccc(F)cc2)CC1)c1ccccc1`, for which, in test [1], the Ratio Ki was determined as 2. Further, affinity in test [2] was put at a Ki of 88 nM.

For the molecule `O=C(CN1CCN(CCOC(c2ccccc2)c2ccccc2)CC1)c1ccccc1`, the Ratio Ki in test [1] stood at 3. The same molecule displayed an inhibitory constant (Ki) in test [2] of 1400 nM.

Regarding `CC(O)(CCN1CCN(CCOC(c2ccccc2)c2ccccc2)CC1)c1ccccc1` (centres undefined), in test [1], the Ratio Ki came out at 254. In test [2], this molecule yielded an inhibition constant Ki of 1800 nM.

Regarding `O[C@H](Cc1ccccc1)CN1CCN(CCOC(c2ccccc2)c2ccccc2)CC1`, the Ratio Ki in test [1] turned out to be 72. For the same molecule, the Ki came to 1800 nM in test [2] and 25 nM in test [3].

As for `C=C(Cc1ccccc1)CN1CCN(CCOC(c2ccccc2)c2ccccc2)CC1`, the Ratio Ki in test [1] was determined as 8. Besides, in test [2], affinity was put at a Ki of 3300 nM.

For the molecule `C=C(CCN1CCN(CCOC(c2ccc(F)cc2)c2ccc(F)cc2)CC1)c1ccccc1`, the Ratio Ki in test [1] was 11. For the same molecule, the Ki in test [2] came to 190 nM.

`C=C(CCN1CCN(CCOC(c2ccccc2)c2ccccc2)CC1)c1ccccc1`: in test [1], the Ratio Ki worked out at 59. In addition, in test [2], the Ki is 1800 nM.

For the molecule `O=C(Cc1ccccc1)CN1CCN(CCOC(c2ccc(F)cc2)c2ccc(F)cc2)CC1`, the Ratio Ki in test [1] turned out to be 38. In addition, in test [2], the Ki came out at 250 nM.

`CC(Cc1ccccc1)CN1CCN(CCOC(c2ccc(F)cc2)c2ccc(F)cc2)CC1` (stereo in doubt; (+)-7) [listing 2 of 2 here] had an inhibition constant (Ki) in test [2] of 120 nM.

On to `Fc1ccc(C(OCCN2CCN(C[C@H](F)Cc3ccccc3)CC2)c2ccc(F)cc2)cc1`, for which, in test [1], the Ratio Ki was found to be 25. In addition, the affinity in test [2], expressed as Ki, was 540 nM.

With `C=C(Cc1ccccc1)CN1CCN(CCOC(c2ccc(F)cc2)c2ccc(F)cc2)CC1`, in test [1], the Ratio Ki was determined as 4. Moreover, the Ki in test [2] is 430 nM.

Consider `CO[C@@H](Cc1ccccc1)CN1CCN(CCOC(c2ccc(F)cc2)c2ccc(F)cc2)CC1`, for which, in test [1], the Ratio Ki was 8. This molecule also registered a Ki in test [2] of 220 nM.

Regarding `N[C@H](Cc1ccccc1)CN1CCN(CCOC(c2ccc(F)cc2)c2ccc(F)cc2)CC1`, the Ratio Ki in test [1] is 1. For the same molecule, in test [2], the Ki stood at 22 nM.

Take `O[C@@H](Cc1ccccc1)CN1CCN(CCOC(c2ccccc2)c2ccccc2)CC1`: the Ratio Ki in test [1] was determined as 957. In addition, the Ki worked out at 2200 nM in test [2] and 2.3 nM in test [3].

Turning to `CC(O)(Cc1ccccc1)CN1CCN(CCOC(c2ccccc2)c2ccccc2)CC1` (centres undefined), in test [1], the Ratio Ki came to 14. Moreover, in test [2], affinity was put at a Ki of 2000 nM.
